Experimental data reported in ChEMBL document CHEMBL4304816, “A Novel Biphenyl-based Chemotype of Retinoid X Receptor Ligands Enables Subtype and Heterodimer Preferences” (ACS Med Chem Lett, 2019).
The source made the active and inactive calls. No cut-off for these calls is given here.

Key:
Format in all cases: cell-based
[1] = biological target: T1, Retinoic acid receptor RXR-alpha (Homo sapiens, UniProt P19793); assay: Agonist activity at Gal4-LBD fused RXRalpha (unknown origin) expressed in HEK293T cells after 14 to 16 hrs by dual-Glo luciferase assay
T1 sequence (P19793 whole entry): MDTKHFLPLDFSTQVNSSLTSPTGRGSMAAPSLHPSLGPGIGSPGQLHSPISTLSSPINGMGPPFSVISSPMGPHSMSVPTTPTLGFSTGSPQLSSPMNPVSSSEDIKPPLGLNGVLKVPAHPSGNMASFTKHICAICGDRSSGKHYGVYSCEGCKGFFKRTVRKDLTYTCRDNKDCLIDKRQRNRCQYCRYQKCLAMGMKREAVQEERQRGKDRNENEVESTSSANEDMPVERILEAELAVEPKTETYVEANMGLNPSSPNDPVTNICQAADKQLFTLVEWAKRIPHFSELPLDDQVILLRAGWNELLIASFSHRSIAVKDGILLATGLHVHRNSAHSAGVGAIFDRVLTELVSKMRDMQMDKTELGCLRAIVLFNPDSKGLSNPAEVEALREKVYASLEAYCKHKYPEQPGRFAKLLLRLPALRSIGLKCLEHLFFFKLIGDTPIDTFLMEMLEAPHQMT
In short: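 Gal4-hybrid RXRα/β/γ reporter gene assays in HEK293T cells. Fold activation is the maximal fold activation versus 0.1% DMSO.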

[2] = biological target: T2, Retinoic acid receptor RXR-gamma (Homo sapiens) (UniProt P48443); assay: Agonist activity at Gal4-LBD fused RXRgamma (unknown origin) expressed in HEK293T cells at 20 uM after 14 to 16 hrs by dual-Glo luciferase assay
T2 sequence (whole entry): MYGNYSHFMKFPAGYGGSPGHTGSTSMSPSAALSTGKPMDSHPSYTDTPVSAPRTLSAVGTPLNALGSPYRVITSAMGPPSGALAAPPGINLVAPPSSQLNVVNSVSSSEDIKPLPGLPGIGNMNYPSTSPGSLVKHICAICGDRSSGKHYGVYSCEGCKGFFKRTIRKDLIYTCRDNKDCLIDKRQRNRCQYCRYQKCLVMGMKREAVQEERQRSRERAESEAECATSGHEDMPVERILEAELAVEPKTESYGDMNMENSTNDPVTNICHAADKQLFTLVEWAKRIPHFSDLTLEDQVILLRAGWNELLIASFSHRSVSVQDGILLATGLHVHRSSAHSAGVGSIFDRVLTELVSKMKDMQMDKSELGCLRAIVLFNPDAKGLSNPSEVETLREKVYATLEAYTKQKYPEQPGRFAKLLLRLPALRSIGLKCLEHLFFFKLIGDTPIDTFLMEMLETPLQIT

[3] = biological target: T3, Peroxisome proliferator-activated receptor alpha (Homo sapiens) (UniProt Q07869); assay: Agonist activity at Gal4-LBD fused PPARalpha (unknown origin) expressed in HEK293T cells at 20 uM after 14 to 16 hrs by dual-Glo luciferase assay
T3 sequence (whole entry): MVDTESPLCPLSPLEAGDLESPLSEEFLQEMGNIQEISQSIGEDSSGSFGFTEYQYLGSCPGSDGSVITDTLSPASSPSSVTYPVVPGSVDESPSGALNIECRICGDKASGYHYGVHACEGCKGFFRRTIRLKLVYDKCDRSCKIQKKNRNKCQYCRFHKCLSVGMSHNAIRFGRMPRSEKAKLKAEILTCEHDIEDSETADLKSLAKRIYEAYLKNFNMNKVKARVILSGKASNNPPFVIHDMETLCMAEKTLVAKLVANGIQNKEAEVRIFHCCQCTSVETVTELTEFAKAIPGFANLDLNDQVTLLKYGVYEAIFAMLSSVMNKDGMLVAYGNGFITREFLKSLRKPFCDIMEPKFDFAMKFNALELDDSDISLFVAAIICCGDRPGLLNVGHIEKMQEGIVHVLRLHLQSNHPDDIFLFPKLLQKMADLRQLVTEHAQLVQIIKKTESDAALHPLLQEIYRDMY
In short: (§1)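 Gal4-hybrid reporter gene selectivity panel of related nuclear receptors (PPARα/β/γ, RARα/β/γ) in HEK293T cells. Activity is read as mean fold activation versus 0.1% DMSO vehicle, n ≥ 2.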

[4] = biological target: T4, Retinoic acid receptor RXR-alpha (Homo sapiens) (UniProt P19793); assay: Agonist activity at Gal4-LBD fused RXRalpha (unknown origin) expressed in HEK293T cells at 10 uM after 14 to 16 hrs by dual-Glo luciferase assay
T4 sequence (whole entry): T1 sequence (P19793 whole entry)

[5] = biological target: T5, Retinoic acid receptor alpha (Homo sapiens) (UniProt P10276); assay: Agonist activity at Gal4-LBD fused RARalpha (unknown origin) expressed in HEK293T cells at 10 uM after 14 to 16 hrs by dual-Glo luciferase assay; in short: as §1
T5 sequence (whole entry): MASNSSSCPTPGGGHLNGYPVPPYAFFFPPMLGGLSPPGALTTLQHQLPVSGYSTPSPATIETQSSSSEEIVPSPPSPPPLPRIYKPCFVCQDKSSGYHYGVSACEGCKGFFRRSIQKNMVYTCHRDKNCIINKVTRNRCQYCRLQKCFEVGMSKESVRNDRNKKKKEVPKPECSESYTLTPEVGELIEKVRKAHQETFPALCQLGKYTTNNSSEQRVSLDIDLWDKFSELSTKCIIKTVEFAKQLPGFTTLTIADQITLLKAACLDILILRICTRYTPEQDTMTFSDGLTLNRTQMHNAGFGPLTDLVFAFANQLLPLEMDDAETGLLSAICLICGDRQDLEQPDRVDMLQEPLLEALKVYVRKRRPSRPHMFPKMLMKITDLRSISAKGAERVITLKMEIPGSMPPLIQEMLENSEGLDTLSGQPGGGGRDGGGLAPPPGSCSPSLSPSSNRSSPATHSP

[6] = biological target: T6, Retinoic acid receptor gamma (Homo sapiens) (UniProt P13631); assay: Agonist activity at Gal4-LBD fused RARgamma (unknown origin) expressed in HEK293T cells after at 10 uM 14 to 16 hrs by dual-Glo luciferase assay; in short: as §1
T6 sequence (whole entry): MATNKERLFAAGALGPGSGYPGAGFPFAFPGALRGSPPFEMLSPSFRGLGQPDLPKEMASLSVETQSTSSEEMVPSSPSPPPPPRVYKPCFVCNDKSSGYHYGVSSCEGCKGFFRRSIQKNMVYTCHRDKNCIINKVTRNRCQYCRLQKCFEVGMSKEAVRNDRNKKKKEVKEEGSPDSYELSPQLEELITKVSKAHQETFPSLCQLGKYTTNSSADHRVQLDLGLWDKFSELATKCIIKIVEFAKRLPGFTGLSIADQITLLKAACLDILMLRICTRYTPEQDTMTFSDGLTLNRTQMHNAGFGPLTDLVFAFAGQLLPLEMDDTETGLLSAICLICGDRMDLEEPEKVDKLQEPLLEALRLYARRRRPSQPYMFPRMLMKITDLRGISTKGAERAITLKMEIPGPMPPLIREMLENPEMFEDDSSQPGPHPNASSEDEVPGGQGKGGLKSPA

[7] = biological target: T2, Retinoic acid receptor RXR-gamma (Homo sapiens); assay: Agonist activity at Gal4-LBD fused RXRgamma (unknown origin) expressed in HEK293T cells at 0.1 to 3 uM after 14 to 16 hrs in presence of RXR antagonist HX531 by dual-Glo luciferase reporter gene assay

Q: What does the source list for Cc1cc(-c2ccc(C(=O)O)cc2)cc(C(C)(C)C)c1?
A: EC50 [1]: 8 µM; Activity [2]: inactive; Activity [3]: Active

Q: Which Activity [4] does the source give for Cc1cc(-c2cc(C(C)(C)C)cc(C(C)(C)C)c2)ccc1C(=O)O here?
A: inactive

Q: And the Activity [5]?
A: Active

Q: What about the Activity [6] of the same compound?
A: Active

Q: With Cc1cc(-c2cc(C(F)(F)F)cc(C(F)(F)F)c2)ccc1CC(=O)O as the compound, how does the EC50 [1] read?
A: 0.21 µM

Q: What about the Activity [7] of the same compound?
A: inactive

Q: What about the Activity [5] of the same compound?
A: Active

Q: What about the Activity [6] of the same compound?
A: Active
